We go through 3 compounds from article PMC11600146 (JACS Au, 2024).

Converted amounts (≈) assume the structure as drawn. “Also recorded” adds a separate entry of the source.

The IC50 is the midpoint of a concentration-inhibition curve.

The test system of series [1] is K. pneumoniae 10031. The series can be described thus: MIC assay, broth microdilution. It is filed as cell-based. Conditions: Klebsiella pneumoniae, 10031, 22 h, read-out: K. pneumoniae 10031 MIC (μg/mL). In short, it runs like this: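 Broth microdilution adapted from NCCLS methods. Overnight cultures were diluted to OD600 0.006 in cation-adjusted Mueller–Hinton medium with 7% DMSO and incubated with a range of test compound concentrations at 37 °C for 22 h. MTT (5 mg/mL) was added for 3 h, solubilized with 2-propanol, and read as the absorbance difference at 570 and 690 nm. MIC was the lowest concentration with readings within 4-fold of bacteria-free wells.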
(Broth dilution looks for growth in wells or tubes with falling amounts of substance.)

Series [2] deals with E. coli 25922. Kind of series: MIC assay, broth microdilution. The format is cell-based. Conditions: Escherichia coli, 25922, 22 h, read-out: E. coli 25922 MIC (μg/mL).
In the next series the target is T1, K. pneumoniae LpxH (Klebsiella pneumoniae, UniProt A6T5R0).
T1 sequence (A6T5R0 1-240): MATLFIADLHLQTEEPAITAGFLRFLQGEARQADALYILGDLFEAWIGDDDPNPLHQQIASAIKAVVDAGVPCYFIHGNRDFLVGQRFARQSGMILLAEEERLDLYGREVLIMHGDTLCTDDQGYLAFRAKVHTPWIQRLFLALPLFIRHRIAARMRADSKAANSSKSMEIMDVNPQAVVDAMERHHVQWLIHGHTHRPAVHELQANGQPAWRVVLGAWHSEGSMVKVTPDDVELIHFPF
The series can be described thus: LpxE-coupled LpxH activity assay. The format is biochemical. In short, it runs like this:
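LpxE-coupled assay with GB1-K. pneumoniae LpxH-His10, 10 ng/mL final (1 ng/mL for two analogs, with an extended time course), 100 μM UDP-DAGn. Buffer: Tris-HCl pH 8.0, BSA, Triton X-100, 1 mM MnCl2, DTT, 10% DMSO. Reaction at 37 °C; time-point aliquots quenched with 5 mM EDTA, then A. aeolicus LpxE 5 μg/mL for 30 min, formic acid, malachite green, A620. Triplicates. IC50 from dose–response fit; Ki = IC50/(1+[S]/KM), KM 68.1 μM.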

In another series the target is T2, E. coli LpxH (Escherichia coli, UniProt P43341).
T2 sequence (P43341 1-240): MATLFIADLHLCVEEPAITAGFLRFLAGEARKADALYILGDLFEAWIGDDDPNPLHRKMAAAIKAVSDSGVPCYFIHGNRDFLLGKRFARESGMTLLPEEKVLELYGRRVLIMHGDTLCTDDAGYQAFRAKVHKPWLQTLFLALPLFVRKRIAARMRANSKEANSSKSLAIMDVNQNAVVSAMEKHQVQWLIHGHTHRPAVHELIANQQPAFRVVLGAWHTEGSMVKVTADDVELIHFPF
The series can be described thus: LpxE-coupled LpxH activity assay. It is filed as biochemical. In outline:
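LpxE-coupled assay with GB1-E. coli LpxH-His10 (10 ng/mL in 2× enzyme/inhibitor mix; 0.5 ng/mL final for two analogs, with a longer time course). Mixes were preincubated 10 min at 37 °C and quenched with EDTA, then LpxE 30 min, malachite green, A620. Run in triplicate. IC50 fitted; Ki from competitive equation, KM 61.7 μM.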

For series [3], the system named is K. pneumoniae 10031. The series can be described thus: Time-kill kinetics. It is filed as cell-based.
The subject of a further series is HepG2 cells. The series can be described thus: In vitro cytotoxicity, CellTiter-Glo 2.0 cell viability assay. The format is cell-based. Conditions: HepG2, 100 μM (63 μg/mL), 24 h. For orientation: Cellular ATP, detected with luciferase, serves as a proxy for viable cell number.
Series [4] deals with E. coli 25922. Kind of series: Spontaneous resistance development. It is filed as cell-based. In outline:
(§1)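 Five to six colonies per strain, from antibiotic-free LB agar, grown to OD 1 and concentrated tenfold. […] Colonies repassaged on fresh 8× MIC plates for 48 h, counted and sequenced. Frequency is resistant growth divided by initial inoculum density.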

The next series relates to HEK293 cells. Kind of series: In vitro cytotoxicity, CellTiter-Glo 2.0 cell viability assay. It is filed as cell-based.
In series [5] the test system is K. pneumoniae 10031. Kind of series: Spontaneous resistance development. The format is cell-based. In outline: as §1

For the compound `CC(=O)N1CCc2cc(S(=O)(=O)N3CCN(c4cc(C(F)(F)F)cc(Cl)n4)CC3)ccc21` [JH-LPH-92], the MIC in the series on K. pneumoniae 10031 [1] is 0.08 µg/mL (≈ 0.164 µM); in the series with E. coli 25922 [2], more than 64 µg/mL.
Take `CC(=O)N1CCc2cc(S(=O)(=O)N3CCN(c4nccc(C(F)(F)F)n4)CC3)ccc21` [JH-LPH-93]: the MIC with K. pneumoniae 10031 [1] came to 1.3 µg/mL (≈ 2.85 µM). For the same compound, inhibition at K. pneumoniae LpxH was half-maximal at 100000 pM (IC50).
As to `CN(c1ccccc1C(=O)Nc1ccc(S(=O)(=O)N2CCN(c3cc(C(F)(F)F)cc(Cl)n3)CC2)cc1)S(C)(=O)=O` [JH-LPH-107], in the series on E. coli 25922 [2], the MIC came out at 0.31 µg/mL (≈ 0.49 µM). Also, the IC50 against E. coli LpxH and against K. pneumoniae LpxH was 130 pM in each case. In the series on K. pneumoniae 10031 [3] (time-kill, regrowth prevented up to 24 h at or above the MIC), the “type of antibiotic action” value was “bactericidal”. Besides, the “reduction of bacterial viability” value with K. pneumoniae 10031 [3] (within 6 h, at or above the MIC) is more than 1000 fold. Also, the “cytotoxicity (cell viability)” value is “did not cause any significant cytotoxicity; also recorded: no significant cytotoxicity” with HepG2 cells and “did not cause any significant cytotoxicity; also recorded: no significant cytotoxicity” in the series with HEK293 cells (HEK293, 100 μM (63 μg/mL), 24 h). Moreover, the “Rate of spontaneous resistance mutations @4× MIC” value with E. coli 25922 [4] (E. coli 25922, 4× MIC) is reported as 2.5 × 10^-9; in the series with K. pneumoniae 10031 [5] (K. pneumoniae 10031, 4× MIC), 2.0 × 10^-9. The “Rate of spontaneous resistance mutations @8× MIC” value in the series on E. coli 25922 [4] (E. coli 25922, 8× MIC) is 1.4 × 10^-9; in the series on K. pneumoniae 10031 [5] (K. pneumoniae 10031, 8× MIC) it was 9.1 × 10^-10. The safety index in the series with HEK293 cells (no cytotoxicity at 63 μg/mL in HEK293 or HepG2 versus MICs 0.31 and 0.04 μg/mL) is recorded as more than 100 fold.
